# According to ChEMBL document CHEMBL4138262, “Antineoplastic Agents. 606. The Betulastatins” (2018):
# Assays:
# Assay type in all cases: functional
# KM-20L2 = assay: Growth inhibition of human KM20L2 cells after 48 hrs by SRB assay; details: KM-20L2, 48 h
# Summary of the method: (§1)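 Cells in RPMI1640 with 5% fetal bovine serum were seeded in 96-well plates and incubated 24 h before serial dilutions of compound were added. After 48 h, plates were TCA-fixed, stained with sulforhodamine B and read on a microplate reader. Five serial dilutions were tested, with optical density in duplicate per end point. GI50 was calculated from optical density as the concentration halving net protein increase.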
# SF-268 = assay: Growth inhibition of human SF268 cells after 48 hrs by SRB assay; details: SF-268, 48 h; summary of the method: as §1
# MCF7 = assay: Growth inhibition of human MCF7 cells after 48 hrs by SRB assay; details: MCF7, 48 h; summary of the method: as §1
# NCI-H460 = assay: Growth inhibition of human NCI-H460 cells after 48 hrs by SRB assay; details: NCI-H460, 48 h; summary of the method: as §1
# DU-145 = assay: Growth inhibition of human DU145 cells after 48 hrs by SRB assay; details: DU-145, 48 h; summary of the method: as §1
# BXPC-3 = assay: Growth inhibition of human BxPC3 cells after 48 hrs by SRB assay; details: BXPC-3, 48 h; summary of the method: as §1
smiles,measurement,setting,value
C=C(C)[C@@H]1CC[C@]2(COC(C)=O)CC[C@]3(C)[C@H](CC[C@@H]4[C@@]5(C)CC[C@H](NC(=O)[C@H](C)[C@@H](OC)[C@@H]6CCCN6C(=O)C[C@@H](OC)[C@H]([C@@H](C)CC)N(C)C(=O)[C@@H](NC(=O)[C@H](C(C)C)N(C)C)C(C)C)C(C)(C)[C@@H]5CC[C@]43C)[C@@H]12,GI50,KM-20L2,7 µg/mL
same,GI50,SF-268,3.8 µg/mL
same,GI50,MCF7,4.1 µg/mL
same,GI50,NCI-H460,> 10 µg/mL
same,GI50,DU-145,2.5 µg/mL
same,GI50,BXPC-3,10 µg/mL
C=C(C)[C@@H]1CC[C@]2(CO)CC[C@]3(C)[C@H](CC[C@@H]4[C@@]5(C)CC[C@H](NC(=O)[C@H](C)[C@@H](OC)[C@@H]6CCCN6C(=O)C[C@@H](OC)[C@H]([C@@H](C)CC)N(C)C(=O)[C@@H](NC(=O)[C@H](C(C)C)N(C)C)C(C)C)C(C)(C)[C@@H]5CC[C@]43C)[C@@H]12,GI50,KM-20L2,0.85 µg/mL
same,GI50,SF-268,0.4 µg/mL
same,GI50,MCF7,0.7 µg/mL
same,GI50,NCI-H460,2.1 µg/mL
same,GI50,DU-145,0.4 µg/mL
same,GI50,BXPC-3,2 µg/mL
C=C(CNC(=O)[C@H](C)[C@@H](OC)[C@@H]1CCCN1C(=O)OC(C)(C)C)[C@@H]1CC[C@]2(COC(C)=O)CC[C@]3(C)[C@H](CC[C@@H]4[C@@]5(C)CC[C@H](OC(C)=O)C(C)(C)[C@@H]5CC[C@]43C)[C@@H]12,GI50,KM-20L2,7 µg/mL
same,GI50,SF-268,5.9 µg/mL
same,GI50,MCF7,> 10 µg/mL
same,GI50,NCI-H460,> 10 µg/mL
same,GI50,DU-145,> 10 µg/mL
same,GI50,BXPC-3,> 10 µg/mL
C=C(CBr)[C@@H]1CC[C@]2(COC(C)=O)CC[C@]3(C)[C@H](CC[C@@H]4[C@@]5(C)CC[C@H](OC(C)=O)C(C)(C)[C@@H]5CC[C@]43C)[C@@H]12,GI50,KM-20L2,> 10 µg/mL
same,GI50,SF-268,> 10 µg/mL
same,GI50,MCF7,> 10 µg/mL
same,GI50,NCI-H460,> 10 µg/mL
same,GI50,DU-145,> 10 µg/mL
same,GI50,BXPC-3,> 10 µg/mL
C=C(C)[C@@H]1CC[C@]2(CNC(=O)[C@H](C)[C@@H](OC)[C@@H]3CCCN3C(=O)C[C@@H](OC)[C@H]([C@@H](C)CC)N(C)C(=O)[C@@H](NC(=O)[C@H](C(C)C)N(C)C)C(C)C)CC[C@]3(C)[C@H](CC[C@@H]4[C@@]5(C)CC[C@H](OC(C)=O)C(C)(C)[C@@H]5CC[C@]43C)[C@@H]12,GI50,KM-20L2,2.4 µg/mL
same,GI50,SF-268,2.6 µg/mL
same,GI50,MCF7,3.6 µg/mL
same,GI50,NCI-H460,4.2 µg/mL
same,GI50,DU-145,3.7 µg/mL
same,GI50,BXPC-3,4.1 µg/mL
C=C(C)[C@@H]1CC[C@]2(C=O)CC[C@]3(C)[C@H](CC[C@@H]4[C@@]5(C)CC[C@H](OC(C)=O)C(C)(C)[C@@H]5CC[C@]43C)[C@@H]12,GI50,KM-20L2,> 10 µg/mL
same,GI50,SF-268,> 10 µg/mL
same,GI50,MCF7,> 10 µg/mL
same,GI50,NCI-H460,> 10 µg/mL
same,GI50,DU-145,> 10 µg/mL
same,GI50,BXPC-3,> 10 µg/mL
C=C(CNC(=O)[C@H](C)[C@@H](OC)[C@@H]1CCCN1C(=O)OC(C)(C)C)[C@@H]1CC[C@]2(CO)CC[C@]3(C)[C@H](CC[C@@H]4[C@@]5(C)CC[C@H](O)C(C)(C)[C@@H]5CC[C@]43C)[C@@H]12,GI50,KM-20L2,> 10 µg/mL
same,GI50,SF-268,> 10 µg/mL
same,GI50,MCF7,9 µg/mL
same,GI50,NCI-H460,> 10 µg/mL
same,GI50,DU-145,> 10 µg/mL
same,GI50,BXPC-3,> 10 µg/mL
C=C(C)[C@@H]1CC[C@]2(COC(C)=O)CC[C@]3(C)[C@H](CC[C@@H]4[C@@]5(C)CC[C@H](NC(=O)[C@H](C)[C@@H](OC)[C@@H]6CCCN6C(=O)OC(C)(C)C)C(C)(C)[C@@H]5CC[C@]43C)[C@@H]12,GI50,KM-20L2,> 10 µg/mL
same,GI50,SF-268,> 10 µg/mL
same,GI50,MCF7,> 10 µg/mL
same,GI50,NCI-H460,> 10 µg/mL
same,GI50,DU-145,> 10 µg/mL
same,GI50,BXPC-3,> 10 µg/mL
C=C(C)[C@@H]1CC[C@]2(COC(C)=O)CC[C@]3(C)[C@H](CC[C@@H]4[C@@]5(C)CC/C(=N/O)C(C)(C)[C@@H]5CC[C@]43C)[C@@H]12,GI50,KM-20L2,14.1 µg/mL
same,GI50,SF-268,> 10 µg/mL
same,GI50,MCF7,5.9 µg/mL
same,GI50,NCI-H460,> 10 µg/mL
same,GI50,DU-145,> 10 µg/mL
same,GI50,BXPC-3,10.4 µg/mL
C=C(CN=[N+]=[N-])[C@@H]1CC[C@]2(COC(C)=O)CC[C@]3(C)[C@H](CC[C@@H]4[C@@]5(C)CC[C@H](OC(C)=O)C(C)(C)[C@@H]5CC[C@]43C)[C@@H]12,GI50,KM-20L2,> 10 µg/mL
same,GI50,SF-268,> 10 µg/mL
same,GI50,MCF7,> 10 µg/mL
same,GI50,NCI-H460,> 10 µg/mL
same,GI50,DU-145,> 10 µg/mL
same,GI50,BXPC-3,> 10 µg/mL
C=C(C)[C@@H]1CC[C@]2(CN)CC[C@]3(C)[C@H](CC[C@@H]4[C@@]5(C)CC[C@H](OC(C)=O)C(C)(C)[C@@H]5CC[C@]43C)[C@@H]12,GI50,KM-20L2,1.9 µg/mL
same,GI50,SF-268,1.8 µg/mL
same,GI50,MCF7,1.8 µg/mL
same,GI50,NCI-H460,1.9 µg/mL
same,GI50,DU-145,1.8 µg/mL
same,GI50,BXPC-3,1.9 µg/mL
C=C(C)[C@@H]1CC[C@]2(COC(C)=O)CC[C@]3(C)[C@H](CC[C@@H]4[C@@]5(C)CC[C@@H](N)C(C)(C)[C@@H]5CC[C@]43C)[C@@H]12,GI50,KM-20L2,3 µg/mL
same,GI50,SF-268,1.2 µg/mL
same,GI50,MCF7,2.1 µg/mL
same,GI50,NCI-H460,6 µg/mL
same,GI50,DU-145,1.3 µg/mL
same,GI50,BXPC-3,> 10 µg/mL
C=C(C)[C@@H]1CC[C@]2(CNC(=O)[C@H](C)[C@@H](OC)[C@@H]3CCCN3C(=O)C[C@@H](OC)[C@H]([C@@H](C)CC)N(C)C(=O)[C@@H](NC(=O)[C@H](C(C)C)N(C)C)C(C)C)CC[C@]3(C)[C@H](CC[C@@H]4[C@@]5(C)CC[C@H](O)C(C)(C)[C@@H]5CC[C@]43C)[C@@H]12,GI50,KM-20L2,0.31 µg/mL
same,GI50,SF-268,0.3 µg/mL
same,GI50,MCF7,0.4 µg/mL
same,GI50,NCI-H460,> 1 µg/mL
same,GI50,DU-145,0.4 µg/mL
same,GI50,BXPC-3,0.6 µg/mL
C=C(C)[C@@H]1CC[C@]2(CO)CC[C@]3(C)[C@H](CC[C@@H]4[C@@]5(C)CC[C@H](O)C(C)(C)[C@@H]5CC[C@]43C)[C@@H]12 [BETULIN],GI50,KM-20L2,> 10 µg/mL
same,GI50,SF-268,> 10 µg/mL
same,GI50,MCF7,> 10 µg/mL
same,GI50,NCI-H460,7.4 µg/mL
same,GI50,DU-145,> 10 µg/mL
same,GI50,BXPC-3,9.3 µg/mL
CC[C@H](C)[C@@H]([C@@H](CC(=O)N1CCC[C@H]1[C@H](OC)[C@@H](C)C(=O)NCCN1C(=O)[C@]23CCC(C)(C)C1[C@@H]2[C@H]1CC[C@@H]2[C@@]4(C)CC[C@H](O)C(C)(C)[C@@H]4CC[C@@]2(C)[C@]1(C)CC3)OC)N(C)C(=O)[C@@H](NC(=O)[C@H](C(C)C)N(C)C)C(C)C,GI50,KM-20L2,0.22 µg/mL
same,GI50,SF-268,0.09 µg/mL
same,GI50,MCF7,0.21 µg/mL
same,GI50,NCI-H460,0.6 µg/mL
same,GI50,DU-145,0.06 µg/mL
same,GI50,BXPC-3,0.31 µg/mL
C=C(CN)[C@@H]1CC[C@]2(CO)CC[C@]3(C)[C@H](CC[C@@H]4[C@@]5(C)CC[C@H](O)C(C)(C)[C@@H]5CC[C@]43C)[C@@H]12,GI50,KM-20L2,2.9 µg/mL
same,GI50,SF-268,4.2 µg/mL
same,GI50,MCF7,3.1 µg/mL
same,GI50,NCI-H460,4 µg/mL
same,GI50,DU-145,2.1 µg/mL
same,GI50,BXPC-3,3 µg/mL
C=C(CNC(=O)[C@H](C)[C@@H](OC)[C@@H]1CCCN1C(=O)C[C@@H](OC)[C@H]([C@@H](C)CC)N(C)C(=O)[C@@H](NC(=O)[C@H](C(C)C)N(C)C)C(C)C)[C@@H]1CC[C@]2(CO)CC[C@]3(C)[C@H](CC[C@@H]4[C@@]5(C)CC[C@H](O)C(C)(C)[C@@H]5CC[C@]43C)[C@@H]12,GI50,KM-20L2,0.09 µg/mL
same,GI50,SF-268,0.04 µg/mL
same,GI50,MCF7,0.08 µg/mL
same,GI50,NCI-H460,0.5 µg/mL
same,GI50,DU-145,0.04 µg/mL
same,GI50,BXPC-3,0.4 µg/mL
C=C(C)[C@@H]1CC[C@]2(/C=N/O)CC[C@]3(C)[C@H](CC[C@@H]4[C@@]5(C)CC[C@H](OC(C)=O)C(C)(C)[C@@H]5CC[C@]43C)[C@@H]12,GI50,KM-20L2,5.1 µg/mL
same,GI50,SF-268,13.2 µg/mL
same,GI50,MCF7,4.5 µg/mL
same,GI50,NCI-H460,4.1 µg/mL
same,GI50,DU-145,> 10 µg/mL
same,GI50,BXPC-3,15.5 µg/mL
CC[C@H](C)[C@@H]([C@@H](CC(=O)N1CCC[C@H]1[C@H](OC)[C@@H](C)C(=O)NCCN1C(=O)[C@]23CCC(C)(C)C1[C@@H]2[C@H]1CC[C@@H]2[C@@]4(C)CC[C@H](OC(C)=O)C(C)(C)[C@@H]4CC[C@@]2(C)[C@]1(C)CC3)OC)N(C)C(=O)[C@@H](NC(=O)[C@H](C(C)C)N(C)C)C(C)C,GI50,KM-20L2,3.1 µg/mL
same,GI50,SF-268,1.3 µg/mL
same,GI50,MCF7,3.6 µg/mL
same,GI50,NCI-H460,5.1 µg/mL
same,GI50,DU-145,0.39 µg/mL
same,GI50,BXPC-3,3.8 µg/mL
C=C(C)[C@@H]1CC[C@]2(CNC(=O)[C@H](C)[C@@H](OC)[C@@H]3CCCN3C(=O)OC(C)(C)C)CC[C@]3(C)[C@H](CC[C@@H]4[C@@]5(C)CC[C@H](OC(C)=O)C(C)(C)[C@@H]5CC[C@]43C)[C@@H]12,GI50,KM-20L2,> 10 µg/mL
same,GI50,SF-268,> 10 µg/mL
same,GI50,MCF7,> 10 µg/mL
same,GI50,NCI-H460,> 10 µg/mL
same,GI50,DU-145,> 10 µg/mL
same,GI50,BXPC-3,> 10 µg/mL
C=C(CNC(=O)[C@H](C)[C@@H](OC)[C@@H]1CCCN1C(=O)C[C@@H](OC)[C@H]([C@@H](C)CC)N(C)C(=O)[C@@H](NC(=O)[C@H](C(C)C)N(C)C)C(C)C)[C@@H]1CC[C@]2(COC(C)=O)CC[C@]3(C)[C@H](CC[C@@H]4[C@@]5(C)CC[C@H](OC(C)=O)C(C)(C)[C@@H]5CC[C@]43C)[C@@H]12,GI50,KM-20L2,4 µg/mL
same,GI50,SF-268,4 µg/mL
same,GI50,MCF7,6.3 µg/mL
same,GI50,NCI-H460,> 10 µg/mL
same,GI50,DU-145,3 µg/mL
same,GI50,BXPC-3,8 µg/mL
C=C(C)[C@@H]1CC[C@]2(COC(C)=O)CC[C@]3(C)[C@H](CC[C@@H]4[C@@]5(C)CC[C@H](N)C(C)(C)[C@@H]5CC[C@]43C)[C@@H]12,GI50,KM-20L2,0.35 µg/mL
same,GI50,SF-268,0.21 µg/mL
same,GI50,MCF7,0.2 µg/mL
same,GI50,NCI-H460,0.21 µg/mL
same,GI50,DU-145,0.13 µg/mL
same,GI50,BXPC-3,1.1 µg/mL
